Measurements taken from ChEMBL document CHEMBL1153955, “Indolylarylsulfones bearing natural and unnatural amino acids. Discovery of potent inhibitors of HIV-1 non-nucleoside wild type and resistant mutant strains reverse transcriptase and coxsackie B4 virus” (J Med Chem, 2009).

Columns and labels:
[1] = system: Respiratory syncytial virus; assay: Antiviral activity against RSV Long in human HeLa cells assessed as protection against virus-induced cytopathicity; format: functional, organism-based
Summary of the method: (§1)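 Confluent cell monolayers inoculated with 100 CCID₅₀ virus. After 1-2 h adsorption, residual virus removed and cultures incubated with varying compound concentrations. Cytopathicity scored once it reached completion in untreated infected controls. EC₅₀ = dose reducing virus-induced cytopathogenicity by 50%.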

[2] = system: Vesicular stomatitis virus; assay: Antiviral activity against VSV in human HeLa cells assessed as protection against virus-induced cytopathicity; format: functional, organism-based
[3] = system: Human immunodeficiency virus 1; assay: Antiviral activity against HIV1 3B in human CEM cells assessed as protection against virus-induced cytopathicity after 4 days; format: functional, organism-based; conditions: Human immunodeficiency virus 1, 3B, CCRF-CEM, 96 h
Summary of the method: (§2)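 CEM cells (~3 × 10⁵ cells/mL) infected with ~100 CCID₅₀ per mL of HIV-1 (IIIB) or HIV-2 (ROD), then seeded into wells containing compound dilutions. After 4 days at 37 °C, syncytium (giant cell) formation was examined microscopically. EC₅₀ = concentration protecting CEM cells from HIV cytopathicity by 50%.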

[4] = system: Human immunodeficiency virus 2; assay: Antiviral activity against HIV2 ROD in human CEM cells assessed as protection against virus-induced cytopathicity after 4 days; format: functional, organism-based; conditions: Human immunodeficiency virus 2, ROD, CCRF-CEM, 96 h; summary of the method: as §2
[5] = system: L1210; assay: Antiproliferative activity against mouse L1210 cells after 2 days; format: cell-based; conditions: L1210, 48 h
Summary of the method: (§3)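 Cells seeded at 5 × 10⁴ to 7.5 × 10⁴ cells/200 µL with or without serial compound dilutions; incubated at 37 °C for 2 days (L1210) or 3 days (Molt4/C8, CEM). Cell numbers counted with a Coulter counter. CC₅₀ = concentration reducing proliferation by 50% versus untreated controls, read from plots of cell number (% of control) against concentration. Means of at least two independent experiments.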

[6] = Antiproliferative activity against human Molt4/C8 cells after 3 days; format: cell-based; conditions: MOLT-4, 72 h; summary of the method: as §3
[7] = system: CCRF-CEM; assay: Antiproliferative activity against human CEM cells after 3 days; format: cell-based; conditions: 72 h; summary of the method: as §3
[8] = molecular target: Human immunodeficiency virus type 1 reverse transcriptase (Human immunodeficiency virus 1, UniProt Q72547); assay: Inhibition of HIV1 reverse transcriptase p66/p51; conditions: read-out: IC50
[9] = molecular target: Human immunodeficiency virus type 1 reverse transcriptase (Human immunodeficiency virus 1, UniProt Q72547, L100I); assay: Inhibition of HIV1 reverse transcriptase p66/p51 L100I mutant; conditions: read-out: IC50
Summary of the method: (§4)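 Substrate was 0.5 µg poly(rA)/oligo(dT) 10:1 (0.3 µM 3′-OH ends) with 10 µM [³H]dTTP, at 37 °C. Acid-precipitable radioactivity was counted on GF/C filters after TCA washes.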

[10] = molecular target: Human immunodeficiency virus type 1 reverse transcriptase (Human immunodeficiency virus 1, UniProt Q72547, K103N); assay: Inhibition of HIV1 reverse transcriptase p66/p51 K103N mutant; conditions: read-out: IC50; summary of the method: as §4
[11] = molecular target: Human immunodeficiency virus type 1 reverse transcriptase (Human immunodeficiency virus 1, UniProt Q72547, Y181I); assay: Inhibition of HIV1 reverse transcriptase p66/p51 Y181I mutant; conditions: read-out: IC50; summary of the method: as §4
[12] = Cytotoxicity against human HeLa cells assessed as drug level causing microscopically detectable alteration of normal cell morphology after 3 days; format: cell-based
Summary of the method: (§5)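 Serial compound dilutions added to confluent HeLa or Vero monolayers. MCC = minimum concentration causing microscopically detectable alteration of cell morphology after 3 days of incubation.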

[13] = Cytotoxicity against african green monkey Vero cells assessed as drug level causing microscopically detectable alteration of normal cell morphology after 3 days; format: cell-based; conditions: chlorocebus sabaeus; summary of the method: as §5
[14] = system: Coxsackievirus B4; assay: Antiviral activity against Coxsackievirus B4 in human HeLa cells assessed as protection against virus-induced cytopathicity; format: functional, organism-based; conditions: Enterovirus B; summary of the method: as §1
[15] = system: Coxsackievirus B4; assay: Antiviral activity against Coxsackievirus B4 in african green monkey Vero cells assessed as protection against virus-induced cytopathicity; format: functional, organism-based; conditions: Enterovirus B; summary of the method: as §1
[16] = system: Human respirovirus 3; assay: Antiviral activity against Parainfluenza virus type 3 in african green monkey Vero cells assessed as protection against virus-induced cytopathicity; format: functional, organism-based; conditions: Human respirovirus 3, Vero; summary of the method: as §1
[17] = system: Mammalian orthoreovirus 1; assay: Antiviral activity against Reovirus 1 in african green monkey Vero cells assessed as protection against virus-induced cytopathicity; format: functional, organism-based; conditions: Mammalian orthoreovirus 1, Vero; summary of the method: as §1
[18] = system: Sindbis virus; assay: Antiviral activity against Sindbis virus in african green monkey Vero cells assessed as protection against virus-induced cytopathicity; format: functional, organism-based; summary of the method: as §1
[19] = system: Punta Toro virus; assay: Antiviral activity against Punta Toro virus in african green monkey Vero cells assessed as protection against virus-induced cytopathicity; format: functional, organism-based; summary of the method: as §1
[20] = Cytotoxicity against human HEL cells assessed as drug level causing microscopically detectable alteration of normal cell morphology after 3 days; format: cell-based
[21] = system: Human alphaherpesvirus 1; assay: Antiviral activity against HSV1 KOS in human HEL cells assessed as protection against virus-induced cytopathicity; format: functional, organism-based; conditions: Human alphaherpesvirus 1, KOS
[22] = system: Human alphaherpesvirus 2; assay: Antiviral activity against HSV2 G in human HEL cells assessed as protection against virus-induced cytopathicity; format: functional, organism-based; conditions: Human alphaherpesvirus 2, strain G; summary of the method: as §1
[23] = system: Vaccinia virus; assay: Antiviral activity against Vaccinia virus Lederle in human HEL cells assessed as protection against virus-induced cytopathicity; format: functional, organism-based; conditions: Orthopoxvirus vaccinia
[24] = system: Vesicular stomatitis virus; assay: Antiviral activity against VSV in human HEL cells assessed as protection against virus-induced cytopathicity; format: functional, organism-based
[25] = system: Human alphaherpesvirus 1; assay: Antiviral activity against thymidine kinase deficient and acyclovir resistant HSV1 KOS in human HEL cells assessed as protection against virus-induced cytopathicity; format: functional, organism-based; conditions: Human alphaherpesvirus 1, KOS
[26] = Cytotoxicity against MDCK cells assessed as drug level causing microscopically detectable alteration of normal cell morphology; format: cell-based, Canis lupus familiaris; conditions: dog
[27] = Cytotoxicity against MDCK cells by MTS assay; format: cell-based, Canis lupus familiaris; conditions: dog
[28] = system: Influenza A virus; assay: Antiviral activity against influenza H1N1 virus in MDCK cells assessed as reduction of virus-induced cytopathicity by visual cytopathic effect scoring method; format: functional, organism-based
[29] = system: Influenza A virus; assay: Antiviral activity against influenza H1N1 virus in MDCK cells assessed as reduction of virus-induced cytopathicity by MTS method; format: functional, organism-based; conditions: Influenza A virus, H1N1, MDCK
[30] = system: Influenza A virus H3N2; assay: Antiviral activity against influenza H3N2 virus in MDCK cells assessed as reduction of virus-induced cytopathicity by visual cytopathic effect scoring method; format: functional, organism-based
[31] = system: Influenza A virus H3N2; assay: Antiviral activity against influenza H3N2 virus in MDCK cells assessed as reduction of virus-induced cytopathicity by MTS method; format: functional, organism-based
[32] = system: Influenza B virus; assay: Antiviral activity against influenza B virus in MDCK cells assessed as reduction of virus-induced cytopathicity by visual cytopathic effect scoring method; format: functional, organism-based
[33] = system: Influenza B virus; assay: Antiviral activity against influenza B virus in MDCK cells assessed as reduction of virus-induced cytopathicity by MTS method; format: functional, organism-based
[34] = Cytotoxicity against feline CRFK cells by MTS assay; format: cell-based, Felis catus; conditions: cat
[35] = system: Feline coronavirus; assay: Antiviral activity against Feline coronavirus in feline […] cells assessed as inhibition of virus-induced cytopathicity; format: functional, organism-based; conditions: Alphacoronavirus 1
[36] = system: Felid alphaherpesvirus 1; assay: Antiviral activity against Feline herpesvirus in feline […] cells assessed as inhibition of virus-induced cytopathicity; format: functional, organism-based

Structure (SMILES)	EC50 [1]	EC50 [2]	EC50 [3]	EC50 [4]	IC50 [5]	IC50 [6]	IC50 [7]	IC50 [8]	IC50 [9]	IC50 [10]	IC50 [11]	MCC at 72 h [12]	MCC at 72 h [13]	EC50 [14]	EC50 [15]	EC50 [16]	EC50 [17]	EC50 [18]	EC50 [19]	MCC at 72 h [20]	other results
Cc1cc(C)cc(S(=O)(=O)c2c(C(=O)NCCC(N)=O)[nH]c3ccc([N+](=O)[O-])cc23)c1	> 100 µM	> 100 µM	0.0016 µM	> 10 µM	> 500 µM	> 500 µM	≥ 500 µM	0.027 µM	0.204 µM	0.474 µM	5.53 µM	> 100 µM	> 100 µM	> 100 µM	> 100 µM	> 100 µM	> 100 µM	> 100 µM	> 100 µM	≥ 20 µM	EC50 [21]: > 20 µM; EC50 [22]: > 20 µM; EC50 [23]: > 20 µM; EC50 [24]: > 20 µM; EC50 [25]: > 20 µM; MCC [26]: 100 µM; CC50 [27]: > 100 µM; EC50 [28]: > 20 µM; EC50 [29]: > 20 µM; EC50 [30]: > 20 µM; EC50 [31]: > 20 µM; EC50 [32]: > 20 µM; EC50 [33]: > 20 µM; CC50 [34]: > 100 µM; EC50 [35]: > 100 µM; EC50 [36]: > 100 µM
Cc1cc(C)cc(S(=O)(=O)c2c(C(=O)NC(C)CC(N)=O)[nH]c3ccc([N+](=O)[O-])cc23)c1 (stereo not drawn)	> 20 µM	> 20 µM	0.0051 µM	> 10 µM	37 µM	41 µM	36 µM	0.033 µM	0.191 µM	1.09 µM	11.9 µM	100 µM	100 µM	≥ 20 µM	> 20 µM	> 20 µM	> 20 µM	> 20 µM	> 20 µM	20 µM	EC50 [21]: > 4 µM; EC50 [22]: > 4 µM; EC50 [23]: > 4 µM; EC50 [24]: > 4 µM; EC50 [25]: > 4 µM; MCC [26]: 20 µM; CC50 [27]: > 100 µM; EC50 [28]: > 4 µM; EC50 [29]: > 4 µM; EC50 [30]: > 4 µM; EC50 [31]: > 4 µM; EC50 [32]: > 4 µM; EC50 [33]: > 4 µM; CC50 [34]: 21.1 µM; EC50 [35]: > 20 µM; EC50 [36]: > 20 µM
Cc1cc(C)cc(S(=O)(=O)c2c(C(=O)NCCC(N)=O)[nH]c3ccc(Cl)c(F)c23)c1	16 µM	> 20 µM	0.002 µM	> 10 µM	42 µM	33 µM	30 µM	0.034 µM	0.13 µM	0.783 µM	7.16 µM	100 µM	100 µM	9 µM	> 20 µM	> 20 µM	> 20 µM	> 20 µM	> 20 µM	100 µM	EC50 [21]: > 20 µM; EC50 [22]: > 20 µM; EC50 [23]: > 20 µM; EC50 [24]: > 20 µM; EC50 [25]: > 20 µM; MCC [26]: 100 µM; CC50 [27]: 24.3 µM; EC50 [28]: > 20 µM; EC50 [29]: > 20 µM; EC50 [30]: > 20 µM; EC50 [31]: > 20 µM; EC50 [32]: > 20 µM; EC50 [33]: > 20 µM; CC50 [34]: 45.3 µM; EC50 [35]: > 20 µM; EC50 [36]: > 20 µM
